# From ChEMBL document CHEMBL1124697, “A new family of water-soluble, third generation antitumor platinum complexes” (J Med Chem, 1989)
# Assays:
# P388 [1] = assay: Percent increase in life span when compound administered at 6.2 mg/kg against P388 leukemia cells in BDF1 mice; type: functional, organism-based; design: dose 6.2 mg/kg; settings: Mus musculus
# In short: (§1)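 BDF1 mice bearing P388, L1210 or cisplatin-resistant L1210 leukemia; ip dosing on days 1, 5 and 9 relative to tumor inoculation, 30-day observation. Median % ILS over controls at optimal dose plus % survivors; ≥25% ILS counted as active, ≥15% reduction in ILS or body weight over controls rated toxic.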
# B16 [2] = assay: Percent increase in life span when compound administered at 0.4 mg/kg against B-16 melanoma cells in […] mice; type: functional, organism-based; design: dose 0.4 mg/kg; settings: Mus musculus
# In short: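 B-16 melanoma in […] mice; compounds given ip daily on days 1–9 relative to tumor inoculation, animals followed 60 days. Read-out median % increase in life span over controls at optimal dose with % survivors; activity threshold ILS ≥25%; ≥15% reduction in ILS or body weight versus controls rated toxic.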
# P388 [3] = assay: Percent survivors when compound administered at 6.2 mg/kg against P388 leukemia cells in BDF1 mice; type: functional, organism-based; design: dose 6.2 mg/kg; settings: Mus musculus
# In short: (§2)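 BDF1 mice inoculated with P388, L1210 or cisplatin-resistant L1210 leukemia. Compound given ip on days 1, 5 and 9 relative to tumor inoculation, and mice observed for 30 days. Median % increase in life span over controls and % survivors are reported at the optimal dose. Activity requires ILS ≥25%. Toxicity is rated when ILS or body weight is reduced by ≥15%.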
# Colon 26 [4] = assay: Percent in life span when compound administered at 3.1 mg/kg against Colon 26 cells in balb/C mice; type: functional, organism-based; design: dose 3.1 mg/kg; settings: Mus musculus
# In short: (§3)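 Colon 26 in Balb/C mice. Test agents given ip on days 1, 5 and 9 relative to tumor inoculation; mice observed 30 days. Median % increase in life span at optimal dose, with % survivors noted; ILS ≥25% over controls required for activity; ILS or body weight reduced ≥15% versus controls rated toxic.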
# Colon 26 [5] = assay: Percent survivors when compound administered at 3.1 mg/kg against Colon 26 cells in balb/C mice; type: functional, organism-based; design: dose 3.1 mg/kg; settings: Mus musculus
# In short: (§4)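 Colon 26 tumor in Balb/C mice. Dosing ip on days 1, 5 and 9 after tumor inoculation, with a 30-day observation period. Readouts are median % increase in life span over control mice and % survivors, given at the optimal dose. Activity threshold is ILS ≥25%. A ≥15% drop in ILS or body weight is rated toxic.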
# [6] = Water solubility was determined; type: ADME; settings: buffer
# P388 [7] = assay: Percent survivors when compound administered at 12.5 mg/kg against P388 leukemia cells in BDF1 mice; type: functional, organism-based; design: dose 12.5 mg/kg; settings: Mus musculus; in short: as §2
# P388 [8] = assay: Percent increase in life span when compound administered at 12.5 mg/kg against P388 leukemia cells in BDF1 mice; type: functional, organism-based; design: dose 12.5 mg/kg; settings: Mus musculus; in short: as §1
# B16 [9] = assay: Percent increase in life span when compound administered at 12.5 mg/kg against B-16 melanoma cells in […] mice; type: functional; settings: Mus musculus
# In short: (§5)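 Median % increase in life span versus controls and % survivors are recorded at the optimal dose. ILS ≥25% counts as active, and a ≥15% reduction in ILS or body weight counts as toxic.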
# P388 [10] = assay: Percent survivors when compound administered at 25 mg/kg against P388 leukemia cells in BDF1 mice; type: functional; settings: Mus musculus; in short: as §2
# Colon 26 [11] = assay: Percent survivors when compound administered at 25 mg/kg against Colon 26 cells in balb/C mice; type: functional, organism-based; design: dose 25 mg/kg; settings: Mus musculus; in short: as §4
# B16 [12] = assay: Percent survivors when compound administered at 12.5 mg/kg against B-16 melanoma cells in […] mice; type: functional; settings: Mus musculus; in short: as §5
# L1210 [13] = assay: Percent increase in life span when compound administered at 25 mg/kg against L1210 leukemia cells in BDF1 mice; type: functional, organism-based; design: dose 25 mg/kg; settings: Mus musculus; in short: as §1
# Colon 26 [14] = assay: Percent in life span when compound administered at 25 mg/kg against Colon 26 cells in balb/C mice; type: functional, organism-based; design: dose 25 mg/kg; settings: Mus musculus; in short: as §3
# P388 [15] = assay: Percent increase in life span when compound administered at 25 mg/kg against P388 leukemia cells in BDF1 mice; type: functional; settings: Mus musculus; in short: as §2
# L1210 [16] = assay: Percent survivors when compound administered at 25 mg/kg against L1210 cisplatin resistant leukemia cells in BDF1 mice; type: functional, organism-based; design: dose 25 mg/kg; settings: Mus musculus; in short: as §2
# L1210 [17] = assay: Percent increase in life span when compound administered at 25 mg/kg against L1210 cisplatin resistant leukemia cells in BDF1 mice; type: functional, organism-based; design: dose 25 mg/kg; settings: Mus musculus; in short: as §1
# L1210 [18] = assay: Percent survivors when compound administered at 25 mg/kg against L1210 leukemia cells in BDF1 mice; type: functional, organism-based; design: dose 25 mg/kg; settings: Mus musculus; in short: as §2
substance,measurement,setting,value
"Platinum:9,9-Dichloro-2,4-dioxa-8,10-diaza-spiro[5.5]undecane",Increase,P388 [1],173%
same,Increase,B16 [2],27%
same,Survivors,P388 [3],3%
same,Increase,Colon 26 [4],41%
same,Survivors,Colon 26 [5],0%
"Platinum:Formic acid 9-formyloxy-3-methyl-2,4-dioxa-8,10-diaza-spiro[5.5]undec-9-yl ester",Water solubility,[6],100000 µg/mL
"Platinum:3,3-Dichloro-8,15-dioxa-2,4-diaza-dispiro[5.2.5.2]hexadecane",Water solubility,[6],200 µg/mL
"Platinum:9,9-Dichloro-3-methyl-2,4-dioxa-8,10-diaza-spiro[5.5]undecane",Survivors,P388 [7],1%
same,Increase,P388 [8],136%
"Platinum:2,4,10,15-Tetraoxa-8,16-diaza-dispiro[5.2.6.2]heptadecane-11,14-dione",Increase,B16 [9],56%
same,Survivors,P388 [10],1%
same,Survivors,Colon 26 [11],0%
same,Survivors,B16 [12],0%
same,Increase,L1210 [13],110%
same,Increase,Colon 26 [14],46%
same,Increase,P388 [15],120%
same,Survivors,L1210 [16],0%
same,Increase,L1210 [17],44%
same,Survivors,L1210 [18],1%
"Platinum:8,8-Dichloro-1,3-dioxa-7,9-diaza-spiro[4.5]decane",Water solubility,[6],< 200 µg/mL
